ChEMBL document CHEMBL5230179, “Novel irreversible peptidic inhibitors of transglutaminase 2” (RSC Med Chem, 2023)
Activity calls are given as the source filed them. No cut-off for these calls is given here.

Key:
[1] = biological target: T1, Protein-glutamine gamma-glutamyltransferase (Homo sapiens, UniProt P21980); assay: Irreversible inhibition of recombinant human TG2 expressed in Escherichia coli BL21 assessed as inhibition constant using AL5 as substrate by continuous chromogenic assay
T1 sequence (P21980 whole entry): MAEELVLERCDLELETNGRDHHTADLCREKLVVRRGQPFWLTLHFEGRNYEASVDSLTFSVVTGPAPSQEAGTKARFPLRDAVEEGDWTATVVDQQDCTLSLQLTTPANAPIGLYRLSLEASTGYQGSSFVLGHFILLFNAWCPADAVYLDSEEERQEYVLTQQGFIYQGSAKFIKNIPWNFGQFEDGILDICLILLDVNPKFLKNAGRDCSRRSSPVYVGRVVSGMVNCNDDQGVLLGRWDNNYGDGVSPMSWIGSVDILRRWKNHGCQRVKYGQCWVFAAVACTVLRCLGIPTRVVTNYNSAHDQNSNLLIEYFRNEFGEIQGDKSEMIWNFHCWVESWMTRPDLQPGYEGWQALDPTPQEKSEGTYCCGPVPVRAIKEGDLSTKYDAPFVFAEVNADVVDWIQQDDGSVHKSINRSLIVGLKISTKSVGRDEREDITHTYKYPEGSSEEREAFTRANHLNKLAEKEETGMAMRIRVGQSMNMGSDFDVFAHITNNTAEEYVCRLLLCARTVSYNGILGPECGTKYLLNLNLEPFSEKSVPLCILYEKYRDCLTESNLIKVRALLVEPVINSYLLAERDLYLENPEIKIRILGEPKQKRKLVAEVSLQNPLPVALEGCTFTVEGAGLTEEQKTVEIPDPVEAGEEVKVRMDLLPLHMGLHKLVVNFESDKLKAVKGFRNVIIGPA
In short: (§1)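 Human TG2 expressed and purified from E. coli BL21; AL5 (Cbz-Glu(γ-p-nitrophenyl ester)-Gly-OH) hydrolysis read at 405 nm for 20 min at 25 °C under Kitz–Wilson conditions; final 100 µM AL5, 50 mM MOPS pH 6.9, 7.5 mM CaCl2, 5 mU/mL TG2, <5% DMSO; ≥4 inhibitor levels; rate constants fitted by saturation model against [I]/α (α = 1 + [S]/KM) for kinact and KI.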

[2] = biological target: T2, Protein-glutamine gamma-glutamyltransferase (Homo sapiens) (UniProt P21980); assay: Irreversible inhibition of recombinant human TG2 expressed in Escherichia coli BL21 assessed as Kinact using AL5 as substrate by continuous chromogenic assay; in short: as §1
T2 sequence (whole entry): T1 sequence (P21980 whole entry)

[3] = biological target: T2, Protein-glutamine gamma-glutamyltransferase (Homo sapiens); assay: Irreversible inhibition of recombinant human TG2 expressed in Escherichia coli BL21 assessed as ratio of Kinact/Ki using AL5 as substrate by continuous chromogenic assay; in short: as §1
[4] = Apparent permeability from apical to basolateral side in MDCK-MDR1 cells; type: ADME, cell-based, Canis lupus familiaris; settings: dog
[5] = Apparent permeability from basolateral to apical side in MDCK-MDR1 cells; type: ADME, cell-based, Canis lupus familiaris; settings: dog
[6] = test system: MDR1; assay: Efflux ratio of apparent permeability in MDCK-MDR1 cells; type: ADME, cell-based, Canis lupus familiaris; settings: dog
[7] = Lipophilicity, logP of the compound; type: physicochemical; settings: octanol/water
[8] = test system: SCC-13; assay: Antiproliferative activity against human SCC-13 cells assessed as dose-dependent inhibition at 25 to 100 uM incubated for 48 hrs by Coulter cell counter analysis; type: functional, cell-based; settings: dose 25-100 µM
[9] = test system: SCC-13; assay: Inhibition of cell invasion in human SCC-13 cells at 10 to 50 uM measured over 20 hrs by DAPI staining based fluorescence microscopic analysis; type: functional; settings: dose 10-50 µM
In short: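 Matrigel-coated inserts (8-µm pores); 20,000 SCC-13 cells seeded in upper chamber in growth medium with 1% FCS, lower chamber 10% FCS; invasion followed over 0–20 h; membrane fixed in 4% paraformaldehyde, nuclei DAPI-stained, cells on lower surface counted by fluorescence microscopy.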

[10] = biological target: T2, Protein-glutamine gamma-glutamyltransferase (Homo sapiens); assay: Irreversible inhibition of recombinant human TG2 expressed in Escherichia coli BL21 assessed as ratio of Kinact/Ki using AL5 as substrate by linear regression analysis
In short: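 Same TG2/AL5 continuous 405 nm assay (100 µM AL5, 5 mU/mL TG2, 50 mM MOPS, 7.5 mM CaCl2, 25 °C, 20 min); where saturation was not reached, rate constants of the lowest 3 inhibitor concentrations fitted by linear regression, slope taken as kinact/KI.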

SMILES | Ki [1] | Kinact [2] | Ratio [3] | further results
C=CC(=O)NCCCC[C@H](NC(=O)OCc1ccccc1)C(=O)N1CCN(C(=O)[C@@H](Cc2ccccc2)NC(=O)c2cccc3ccccc23)CC1 | 1 µM | 0.8 min⁻¹ | 760 10^3/M/min | Papp A→B [4]: 0.06 ×10⁻⁶ cm/s; Papp B→A [5]: 5.46 ×10⁻⁶ cm/s; efflux ratio [6]: 96.7; logP [7]: 2.73; Activity [8]: inactive; inhibition [9]: Active
C=CC(=O)NCCCC[C@H](NC(=O)Cc1ccccc1Br)C(=O)N1CCN(C(=O)[C@H](C)NC(=O)c2cccc3ccccc23)CC1 | 9.8 µM | 2.69 min⁻¹ | 275 10^3/M/min | –
C=CC(=O)NCCCC[C@H](NC(=O)OCc1ccccc1)C(=O)N[C@H](C(=O)N1CCN(C(=O)c2cccc3ccccc23)CC1)C(C)C | 5.1 µM | 0.29 min⁻¹ | 56 10^3/M/min | –
C=CC(=O)NCCCC[C@H](NC(=O)Cc1ccc(F)cc1F)C(=O)N1CCN(C(=O)[C@H](C)NC(=O)c2cccc3ccccc23)CC1 | 5.1 µM | 1.16 min⁻¹ | 225 10^3/M/min | –
C=CC(=O)NCCCC[C@H](NC(=O)Cc1ccccc1C)C(=O)N1CCN(C(=O)[C@@H](C)NC(=O)c2cccc3ccccc23)CC1 | 14.9 µM | 5.59 min⁻¹ | 374 10^3/M/min | –
C=CC(=O)NCCCC[C@H](NC(=O)Cc1ccccc1OC)C(=O)N1CCN(C(=O)[C@H](C)NC(=O)c2cccc3ccccc23)CC1 | 6 µM | 1.52 min⁻¹ | 252 10^3/M/min | –
C=CC(=O)NCCCC[C@H](NC(=O)OCc1ccccc1)C(=O)N1CCN(C(=O)[C@@H](NC(=O)c2cccc3ccccc23)C(C)CC)CC1 (some centres undefined) | 8.1 µM | 2.4 min⁻¹ | 300 10^3/M/min | –
C=CC(=O)NCCCC[C@H](NC(=O)OCc1ccccc1)C(=O)N1CCN(C(=O)[C@H](Cc2ccccc2)NC(=O)c2cccc3ccccc23)CC1 | 2.1 µM | 0.99 min⁻¹ | 470 10^3/M/min | –
C=CC(=O)NCCCC[C@H](NC(=O)Cc1ccccc1Br)C(=O)N1CCN(C(=O)[C@@H](C)NC(=O)c2cccc3ccccc23)CC1 | – | – | 209 10^3/M/min | –
C=CC(=O)NCCCC[C@H](NC(=O)OCc1ccccc1)C(=O)N1CCN(C(=O)[C@H](NC(=O)c2cccc3ccccc23)C(C)C)CC1 | 1.3 µM | 0.75 min⁻¹ | 595 10^3/M/min | –
C=CC(=O)NCCCC[C@H](NC(=O)Cc1ccccc1C)C(=O)N1CCN(C(=O)[C@@H](Cc2ccccc2)NC(=O)c2cccc3ccccc23)CC1 | – | – | – | Ratio [10]: 238 10^3/M/min
C=CC(=O)NCCCC[C@H](NC(=O)OCc1ccccc1)C(=O)N1CCN(C(=O)[C@@H](NC(=O)c2cccc3ccccc23)C(C)C)CC1 | 2.9 µM | 0.79 min⁻¹ | 272 10^3/M/min | –
C=CC(=O)NCCCC[C@H](NC(=O)OCc1ccccc1)C(=O)N1CCN(C(=O)CNC(=O)c2cccc3ccccc23)CC1 | 0.3 µM | 0.16 min⁻¹ | 513 10^3/M/min | Papp A→B [4]: 0.55 ×10⁻⁶ cm/s; Papp B→A [5]: 8.43 ×10⁻⁶ cm/s; efflux ratio [6]: 15.5; logP [7]: 2.99
C=CC(=O)NCCCC[C@H](NC(=O)Cc1ccccc1F)C(=O)N1CCN(C(=O)[C@H](C)NC(=O)c2cccc3ccccc23)CC1 | 3.3 µM | 1.68 min⁻¹ | 502 10^3/M/min | –
C=CC(=O)NCCCC[C@H](NC(=O)OCc1ccccc1)C(=O)N1CCN(C(=O)[C@@H](C)NC(=O)c2cccc3ccccc23)CC1 | 1.3 µM | 0.75 min⁻¹ | 590 10^3/M/min | –
C=CC(=O)NCCCC[C@H](NC(=O)OCc1ccccc1)C(=O)N1CCN(C(=O)[C@H](CC(C)C)NC(=O)c2cccc3ccccc23)CC1 | 12.8 µM | 3.1 min⁻¹ | 240 10^3/M/min | –
C=CC(=O)NCCCC[C@H](NC(=O)Cc1ccccc1Cl)C(=O)N1CCN(C(=O)[C@H](Cc2ccccc2)NC(=O)c2cccc3ccccc23)CC1 | 1.6 µM | 0.25 min⁻¹ | 155 10^3/M/min | –
C=CC(=O)NCCCC[C@H](NC(=O)OCc1ccccc1)C(=O)N1CCN(C(=O)[C@H](C)NC(=O)c2cccc3ccccc23)CC1 | 2.3 µM | 1.4 min⁻¹ | 610 10^3/M/min | –
C=CC(=O)NCCCC[C@H](NC(=O)Cc1ccccc1Cl)C(=O)N1CCN(C(=O)[C@H](C)NC(=O)c2cccc3ccccc23)CC1 | 9.3 µM | 1.97 min⁻¹ | 211 10^3/M/min | –
C=CC(=O)NCCCC[C@H](NC(=O)OCc1ccccc1)C(=O)N1CCN(C(=O)[C@@H](CC(C)C)NC(=O)c2cccc3ccccc23)CC1 | 4.4 µM | 1.4 min⁻¹ | 330 10^3/M/min | –
C=CC(=O)NCCCC[C@H](NC(=O)Cc1ccccc1Cl)C(=O)N1CCN(C(=O)[C@@H](Cc2ccccc2)NC(=O)c2cccc3ccccc23)CC1 | – | – | – | Ratio [10]: 127 10^3/M/min
C=CC(=O)NCCCC[C@H](NC(=O)Cc1ccccc1Br)C(=O)N1CCN(C(=O)[C@@H](Cc2ccccc2)NC(=O)c2cccc3ccccc23)CC1 | – | – | – | Ratio [10]: 132 10^3/M/min
C=CC(=O)NCCCC[C@H](NC(=O)Cc1ccccc1Br)C(=O)N1CCN(C(=O)[C@H](Cc2ccccc2)NC(=O)c2cccc3ccccc23)CC1 | 1.3 µM | 0.24 min⁻¹ | 182 10^3/M/min | –
C=CC(=O)NCCCC[C@H](NC(=O)Cc1ccccc1Cl)C(=O)N1CCN(C(=O)[C@@H](C)NC(=O)c2cccc3ccccc23)CC1 | – | – | – | Ratio [10]: 170 10^3/M/min
C=CC(=O)NCCCC[C@H](NC(=O)OCc1ccccc1)C(=O)N[C@@H](C(=O)N1CCN(C(=O)c2cccc3ccccc23)CC1)C(C)C | 3.4 µM | 0.22 min⁻¹ | 65 10^3/M/min | –
C=CC(=O)NCCCC[C@H](NC(=O)Cc1ccccc1C)C(=O)N1CCN(C(=O)[C@H](Cc2ccccc2)NC(=O)c2cccc3ccccc23)CC1 | 8.8 µM | 1.51 min⁻¹ | 171 10^3/M/min | –
C=CC(=O)NCCCC[C@H](NC(=O)Cc1ccccc1C)C(=O)N1CCN(C(=O)[C@H](C)NC(=O)c2cccc3ccccc23)CC1 | 9.5 µM | 3.95 min⁻¹ | 418 10^3/M/min | –
C=CC(=O)NCCCC[C@H](NC(=O)OCc1ccccc1)C(=O)NCC(=O)N1CCN(C(=O)c2cccc3ccccc23)CC1 | 2.3 µM | 0.77 min⁻¹ | 330 10^3/M/min | –
